Data as given in ChEMBL document CHEMBL2046313, “Discovery and evaluation of a non-Zn chelating, selective matrix metalloproteinase 13 (MMP-13) inhibitor for potential intra-articular treatment of osteoarthritis” (J Med Chem, 2012).

How the values were obtained:
[1] = species: Rattus norvegicus; test: Chondroprotective activity in Sprague-Dawley rat cartilage assessed as inhibition of MMP13-mediated C1,C2 release at 0.5 mg/joint, ia measured on day 14 by ELISA; type: functional
Procedure, shortened: (§1)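 Male Sprague-Dawley rats (175−200 g, three per group) received one IA injection of 50 μL PBS holding 10 mg/mL suspension (sonicated, vortexed) into right knee. They were killed at 1, 7, 14 or 21 days, and tibial cartilage was collected. Cartilage was then challenged with 10 μg/mL APMA-activated human MMP-13 for 24 h at 37 °C in Tris pH 7.5. The reaction was stopped with 10 mM EDTA, and released C1,2C was measured by ELISA. Vehicle cartilage incubated with or without MMP-13 defined 100% and 0%.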

[2] = test system: Plasma; test: Drug uptake in Sprague-Dawley rat plasma at 0.5 mg/joint measured after 8 weeks; type: ADME, cell-free; details: other, 1344 h, BLD = below limit of detection
[3] = target: Collagenase 3 (Homo sapiens, UniProt P45452); test: Inhibition of human recombinant MMP13 using MCA-Pro-Cha-Gly-Nva-His-Ala-Dpa-NH2 as substrate preincubated for 10 mins measured by fluorescence analysis
Procedure, shortened: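 Catalytic domain of recombinant human MMP-13 was assayed with fluorogenic substrate in 50 mM Tris-HCl pH 7.5, 150 mM NaCl, 5 mM CaCl₂, 0.05% Brij-35. Enzyme was 1–10 nM and substrate 4–10 μM. It was preincubated 10 min with varying inhibitor concentrations, and IC50 came from at least duplicate runs.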

[4] = species: Rattus norvegicus; test: Chondroprotective activity in Sprague-Dawley rat cartilage assessed as inhibition of MMP13-mediated C1,C2 release at 0.5 mg/joint, ia measured on day 7 by ELISA; type: functional; procedure, shortened: as §1
[5] = Metabolic stability in human microsomes assessed as unmetabolized compound after 60 mins; type: ADME, Microsome; details: read-out: Stability
[6] = Drug uptake in Sprague-Dawley rat cartilage at 0.5 mg/joint measured on day 56; type: ADME, tissue-based, Cartilage tissue; details: read-out: Drug uptake
[7] = target: Stromelysin-1 (Homo sapiens, UniProt P08254); test: Inhibition of human recombinant MMP3 using MCAArg-Pro-Lys-Pro-Val-Glu-Nva-Trp-Arg-Lys(DNP)-NH2 as substrate preincubated for 10 mins measured by fluorescence analysis
Procedure, shortened: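 Catalytic domain of recombinant human MMP-3 was assayed with NFF-3 fluorogenic substrate in 50 mM MES pH 6.0, 10 mM CaCl₂, 0.05% Brij-35. Enzyme was 1–10 nM and substrate 4–10 μM. Enzyme was preincubated 10 min with varying inhibitor concentrations, and IC50 came from at least duplicate runs.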

[8] = species: Rattus norvegicus; test: Toxicity in Sprague-Dawley rat assessed as ability to use limbs at 0.5 mg/joint measured on day 56; type: organism-based; details: in vivo, other
[9] = test system: Cartilage tissue; test: Inhibition of collagen degradation in bovine articular cartilage assessed as inhibition of interlukein-1alpha/oncostatin M-induced C1,C2 release measured after 11 days by ELISA; type: functional, tissue-based; details: Bos taurus
Procedure, shortened: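 Freshly isolated bovine articular cartilage pieces (~3 mm²) were stimulated with 5 ng/mL IL-1α plus 50 ng/mL OSM, with or without compound, for 11 days. Medium was refreshed twice weekly. Collagen degradation products in the conditioned medium were quantified by C1,2C ELISA.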

[10] = test system: Rattus norvegicus; test: Toxicity in Sprague-Dawley rat assessed as adverse effects at 0.5 mg/kg, ia measured after 48 hrs; type: organism-based; design: dose 0.5 mg/kg; details: in vivo, other
[11] = Drug uptake in Sprague-Dawley rat cartilage at 0.5 mg/joint measured after 21 days; type: ADME, tissue-based, Cartilage tissue; details: read-out: Drug uptake
[12] = species: Rattus norvegicus; test: Toxicity in Sprague-Dawley rat assessed as impaired use of limbs at 0.5 mg/joint measured on day 56; type: organism-based; details: in vivo, other
[13] = test system: Plasma; test: Drug uptake in Sprague-Dawley rat plasma at 1 mg/kg, iv measured after 8 weeks; type: ADME, organism-based; design: dose 1 mg/kg, route intravenous; details: in vivo, 1344 h, BLD = below limit of detection
[14] = target: Matrix metalloproteinase-14 (Homo sapiens, UniProt P50281); test: Inhibition of human recombinant MMP14 using MCA-Pro-Leu-Gly-Leu-Dpa-Ala-Arg-NH2.AcOH as substrate preincubated for 10 mins measured by fluorescence analysis
Procedure, shortened: (§2)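 Catalytic domains of recombinant human MMPs were assayed with fluorogenic OmniMMP substrate in 50 mM Tris-HCl pH 7.5, 150 mM NaCl, 5 mM CaCl₂, 0.05% Brij-35. Enzyme was 1–10 nM and substrate 4–10 μM, optimized per assay. Enzyme was preincubated 10 min with varying inhibitor concentrations, and IC50 was calculated from runs done at least in duplicate.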

[15] = target: 72 kDa type IV collagenase (Homo sapiens, UniProt P08253); test: Inhibition of human recombinant MMP2 using MCA-Pro-Leu-Gly-Leu-Dpa-Ala-Arg-NH2.AcOH as substrate preincubated for 10 mins measured by fluorescence analysis; procedure, shortened: as §2
[16] = test system: Plasma; test: Drug uptake in Sprague-Dawley rat plasma at 0.5 mg/kg, ia measured after 8 weeks; type: ADME, organism-based; design: dose 0.5 mg/kg; details: in vivo, other, 1344 h, BLD = below limit of detection
[17] = target: Matrix metalloproteinase-9 (Homo sapiens, UniProt P14780); test: Inhibition of human recombinant MMP9 using MCA-Pro-Leu-Gly-Leu-Dpa-Ala-Arg-NH2.AcOH as substrate preincubated for 10 mins measured by fluorescence analysis; procedure, shortened: as §2
[18] = Drug uptake in Sprague-Dawley rat synovial lavage at 0.5 mg/joint measured on day 56; type: ADME; details: in vivo, other, BLD = below limit of detection
[19] = Metabolic stability in rat microsomes assessed as unmetabolized compound after 60 mins; type: ADME, Microsome; details: read-out: Stability
[20] = test system: Rattus norvegicus; test: Toxicity in Sprague-Dawley rat assessed as joint irritation at 0.5 mg/kg, ia measured after 3 weeks; type: organism-based; design: dose 0.5 mg/kg; details: in vivo, other, 504 h
[21] = Drug uptake in Sprague-Dawley rat synovial lavage at 0.5 mg/joint measured after 21 days; type: ADME; details: read-out: Drug uptake
[22] = species: Rattus norvegicus; test: Chondroprotective activity in Sprague-Dawley rat cartilage assessed as inhibition of MMP13-mediated C1,C2 release at 0.5 mg/joint, ia measured on day 21 by ELISA; type: functional; procedure, shortened: as §1
[23] = target: Neutrophil collagenase (Homo sapiens, UniProt P22894); test: Inhibition of human recombinant MMP8 using MCA-Pro-Leu-Gly-Leu-Dpa-Ala-Arg-NH2.AcOH as substrate preincubated for 10 mins measured by fluorescence analysis; procedure, shortened: as §2
[24] = test system: Rattus norvegicus; test: Toxicity in Sprague-Dawley rat assessed as joint irritation at 0.5 mg/kg, ia measured after 48 hrs; type: organism-based; design: dose 0.5 mg/kg; details: in vivo, other
[25] = target: T1, Interstitial collagenase (Homo sapiens, UniProt P03956); test: Inhibition of human recombinant MMP1 using MCA-Pro-Leu-Gly-Leu-Dpa-Ala-Arg-NH2.AcOH as substrate preincubated for 10 mins measured by fluorescence analysis; procedure, shortened: as §2
T1 sequence (P03956 whole entry): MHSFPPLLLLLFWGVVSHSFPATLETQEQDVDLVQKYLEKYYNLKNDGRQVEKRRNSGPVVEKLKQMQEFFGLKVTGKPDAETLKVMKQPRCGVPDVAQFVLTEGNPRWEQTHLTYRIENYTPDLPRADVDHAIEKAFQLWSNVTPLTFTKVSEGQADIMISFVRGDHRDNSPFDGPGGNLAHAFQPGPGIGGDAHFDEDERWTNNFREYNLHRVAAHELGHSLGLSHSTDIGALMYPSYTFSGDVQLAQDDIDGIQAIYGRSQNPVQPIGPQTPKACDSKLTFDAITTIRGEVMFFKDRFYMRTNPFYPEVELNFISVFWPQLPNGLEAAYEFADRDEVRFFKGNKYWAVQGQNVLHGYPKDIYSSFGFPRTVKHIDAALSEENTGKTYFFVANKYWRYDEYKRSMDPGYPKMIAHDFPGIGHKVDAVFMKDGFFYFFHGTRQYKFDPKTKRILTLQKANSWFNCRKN

[26] = test system: Plasma; test: Drug uptake in Sprague-Dawley rat plasma at 100 mg/kg, ip measured after 8 weeks; type: ADME, organism-based; design: dose 100 mg/kg, route intraperitoneal; details: in vivo, 1344 h, BLD = below limit of detection
[27] = test system: Rattus norvegicus; test: Toxicity in Sprague-Dawley rat assessed as adverse effects at 0.5 mg/kg, ia measured after 3 weeks; type: organism-based; design: dose 0.5 mg/kg; details: in vivo, other, 504 h
[28] = species: Rattus norvegicus; test: Chondroprotective activity in Sprague-Dawley rat cartilage assessed as inhibition of MMP13-mediated C1,C2 release at 0.5 mg/joint, ia measured after 24 hrs by ELISA; type: functional; procedure, shortened: as §1
[29] = target: Disintegrin and metalloproteinase domain-containing protein 17 (Homo sapiens, UniProt P78536); test: Inhibition of human recombinant TACE using MCA-Pro-Leu-Ala-Gln-Ala-Val-Dpa-Arg-Ser-Ser-Ser-Arg-NH2 as substrate preincubated for 10 mins measured by fluorescence analysis
Procedure, shortened: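 Recombinant human TACE was assayed with its fluorogenic peptide substrate in 25 mM Tris-HCl pH 9, 1.25 μM Zn(OAc)₂, 0.005% Brij-35. Enzyme was 1–10 nM and substrate 4–10 μM. Enzyme was preincubated 10 min with varying inhibitor concentrations, and IC50 came from at least duplicate runs.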

[30] = test system: Plasma; test: Drug uptake in Sprague-Dawley rat plasma at 100 mg/kg, po measured after 8 weeks; type: ADME, organism-based; design: dose 100 mg/kg, route oral; details: in vivo, 1344 h, BLD = below limit of detection
[31] = target: T2, Matrilysin (Homo sapiens, UniProt P09237); test: Inhibition of human recombinant MMP7 using MCA-Pro-Leu-Gly-Leu-Dpa-Ala-Arg-NH2.AcOH as substrate preincubated for 10 mins measured by fluorescence analysis; procedure, shortened: as §2
T2 sequence (P09237 whole entry): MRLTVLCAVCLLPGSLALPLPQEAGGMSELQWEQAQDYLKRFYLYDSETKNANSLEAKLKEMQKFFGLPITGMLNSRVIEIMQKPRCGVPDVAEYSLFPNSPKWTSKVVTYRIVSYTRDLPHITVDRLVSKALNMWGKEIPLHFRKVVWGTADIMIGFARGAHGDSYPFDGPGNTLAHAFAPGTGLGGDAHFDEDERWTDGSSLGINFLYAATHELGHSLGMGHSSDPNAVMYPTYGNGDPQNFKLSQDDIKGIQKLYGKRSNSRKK

[32] = target: Macrophage metalloelastase (Homo sapiens, UniProt P39900); test: Inhibition of human recombinant MMP12 using MCA-Pro-Leu-Gly-Leu-Dpa-Ala-Arg-NH2.AcOH as substrate preincubated for 10 mins measured by fluorescence analysis; procedure, shortened: as §2
[33] = target: T3, A disintegrin and metalloproteinase with thrombospondin motifs 4 (Homo sapiens, UniProt O75173); test: Inhibition of human recombinant aggrecanase 1 using aggrecan-IGD as substrate measured after 15 mins by ELISA
T3 sequence (O75173 whole entry): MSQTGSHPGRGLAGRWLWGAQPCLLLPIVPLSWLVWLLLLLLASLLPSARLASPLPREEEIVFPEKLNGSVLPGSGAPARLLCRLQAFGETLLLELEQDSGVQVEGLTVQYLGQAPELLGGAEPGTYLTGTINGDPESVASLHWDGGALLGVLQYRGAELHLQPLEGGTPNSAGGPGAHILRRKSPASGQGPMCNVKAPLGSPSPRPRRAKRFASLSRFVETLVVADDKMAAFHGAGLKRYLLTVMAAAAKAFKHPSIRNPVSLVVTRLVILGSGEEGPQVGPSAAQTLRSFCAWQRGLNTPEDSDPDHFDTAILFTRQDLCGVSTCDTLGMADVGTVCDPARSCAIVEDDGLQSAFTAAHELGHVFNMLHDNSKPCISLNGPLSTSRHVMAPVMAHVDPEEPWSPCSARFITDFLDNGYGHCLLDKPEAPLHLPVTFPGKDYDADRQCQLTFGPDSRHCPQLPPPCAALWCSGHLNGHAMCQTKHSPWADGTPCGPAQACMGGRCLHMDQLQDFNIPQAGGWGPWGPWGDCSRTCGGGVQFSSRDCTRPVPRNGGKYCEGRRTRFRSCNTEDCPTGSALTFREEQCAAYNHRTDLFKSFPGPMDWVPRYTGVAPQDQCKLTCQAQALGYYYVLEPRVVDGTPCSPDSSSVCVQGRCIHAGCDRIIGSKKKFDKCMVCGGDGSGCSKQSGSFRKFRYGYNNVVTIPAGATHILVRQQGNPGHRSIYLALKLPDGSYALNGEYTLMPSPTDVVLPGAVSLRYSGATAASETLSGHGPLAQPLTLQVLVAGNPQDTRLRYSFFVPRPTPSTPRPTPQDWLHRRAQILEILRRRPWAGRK
Procedure, shortened: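 Aggrecanase-1 was run in 50 mM Tris-HCl pH 7.5, 150 mM NaCl, 5 mM CaCl₂, 0.05% Brij-35, with 100 nM recombinant human aggrecan interglobular domain as substrate, for 15 min at 37 °C. The reaction was stopped with EDTA, and ARGSVIL neoepitopes were quantified by ELISA.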

Neutrophil collagenase, sequence (P22894 whole entry): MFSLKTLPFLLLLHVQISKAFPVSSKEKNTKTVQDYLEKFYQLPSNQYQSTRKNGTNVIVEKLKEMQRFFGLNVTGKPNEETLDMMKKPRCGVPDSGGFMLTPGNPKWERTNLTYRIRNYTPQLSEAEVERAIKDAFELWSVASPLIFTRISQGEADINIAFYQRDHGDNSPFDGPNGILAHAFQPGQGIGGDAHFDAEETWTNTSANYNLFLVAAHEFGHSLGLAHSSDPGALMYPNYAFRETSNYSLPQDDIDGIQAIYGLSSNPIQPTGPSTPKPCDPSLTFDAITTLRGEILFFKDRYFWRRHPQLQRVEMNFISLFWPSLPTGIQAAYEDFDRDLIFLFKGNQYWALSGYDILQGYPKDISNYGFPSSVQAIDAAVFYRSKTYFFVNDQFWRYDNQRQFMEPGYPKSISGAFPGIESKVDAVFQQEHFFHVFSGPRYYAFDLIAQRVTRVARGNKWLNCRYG
Macrophage metalloelastase, sequence (P39900 whole entry): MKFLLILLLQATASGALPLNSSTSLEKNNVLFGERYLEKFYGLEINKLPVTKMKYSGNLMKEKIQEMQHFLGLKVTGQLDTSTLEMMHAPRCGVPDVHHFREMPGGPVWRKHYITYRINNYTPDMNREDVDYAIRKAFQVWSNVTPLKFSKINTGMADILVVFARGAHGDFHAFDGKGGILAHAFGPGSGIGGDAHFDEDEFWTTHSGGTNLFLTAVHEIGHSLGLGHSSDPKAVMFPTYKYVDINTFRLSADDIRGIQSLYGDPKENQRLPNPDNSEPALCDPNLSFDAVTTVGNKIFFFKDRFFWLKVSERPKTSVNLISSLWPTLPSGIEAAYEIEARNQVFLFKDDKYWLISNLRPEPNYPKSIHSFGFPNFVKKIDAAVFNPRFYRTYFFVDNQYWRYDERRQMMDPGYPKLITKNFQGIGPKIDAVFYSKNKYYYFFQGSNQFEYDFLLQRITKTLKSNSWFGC
Matrix metalloproteinase-9, sequence (P14780 whole entry): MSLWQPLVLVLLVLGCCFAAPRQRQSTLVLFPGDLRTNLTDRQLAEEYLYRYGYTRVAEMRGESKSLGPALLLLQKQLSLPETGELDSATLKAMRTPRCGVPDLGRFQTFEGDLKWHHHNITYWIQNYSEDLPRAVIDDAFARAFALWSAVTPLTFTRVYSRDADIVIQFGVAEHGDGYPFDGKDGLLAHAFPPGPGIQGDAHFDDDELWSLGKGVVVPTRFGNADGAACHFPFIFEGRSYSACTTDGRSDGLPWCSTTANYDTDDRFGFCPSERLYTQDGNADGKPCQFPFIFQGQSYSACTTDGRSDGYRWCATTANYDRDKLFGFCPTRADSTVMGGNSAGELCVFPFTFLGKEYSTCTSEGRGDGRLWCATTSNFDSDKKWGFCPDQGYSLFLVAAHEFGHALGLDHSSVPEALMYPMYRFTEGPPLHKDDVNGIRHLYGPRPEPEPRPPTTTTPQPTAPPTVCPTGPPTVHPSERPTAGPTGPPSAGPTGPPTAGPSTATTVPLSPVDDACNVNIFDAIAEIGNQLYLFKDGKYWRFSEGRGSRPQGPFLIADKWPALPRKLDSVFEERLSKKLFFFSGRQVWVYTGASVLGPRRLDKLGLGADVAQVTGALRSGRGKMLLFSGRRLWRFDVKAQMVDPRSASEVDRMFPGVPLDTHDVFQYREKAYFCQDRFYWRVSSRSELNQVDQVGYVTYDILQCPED
72 kDa type IV collagenase, sequence (P08253 whole entry): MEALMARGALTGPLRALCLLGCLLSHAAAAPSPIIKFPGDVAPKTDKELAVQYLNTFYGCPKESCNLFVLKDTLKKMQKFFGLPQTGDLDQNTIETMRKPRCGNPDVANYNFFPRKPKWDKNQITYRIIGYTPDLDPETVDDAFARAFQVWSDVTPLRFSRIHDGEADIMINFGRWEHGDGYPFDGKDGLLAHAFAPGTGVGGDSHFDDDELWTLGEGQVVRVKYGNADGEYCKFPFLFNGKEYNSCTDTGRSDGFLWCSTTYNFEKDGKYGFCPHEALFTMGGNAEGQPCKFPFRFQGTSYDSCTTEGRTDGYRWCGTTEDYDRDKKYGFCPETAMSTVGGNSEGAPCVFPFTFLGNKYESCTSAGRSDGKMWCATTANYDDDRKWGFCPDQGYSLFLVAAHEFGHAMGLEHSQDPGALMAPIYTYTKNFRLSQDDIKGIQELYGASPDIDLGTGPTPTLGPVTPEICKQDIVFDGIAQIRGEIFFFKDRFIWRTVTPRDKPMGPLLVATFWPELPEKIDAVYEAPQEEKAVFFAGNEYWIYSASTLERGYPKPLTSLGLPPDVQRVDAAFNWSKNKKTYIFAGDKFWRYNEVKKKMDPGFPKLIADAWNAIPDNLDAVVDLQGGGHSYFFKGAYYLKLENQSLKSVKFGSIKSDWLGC
Stromelysin-1, sequence (P08254 whole entry, the tested form may be a part): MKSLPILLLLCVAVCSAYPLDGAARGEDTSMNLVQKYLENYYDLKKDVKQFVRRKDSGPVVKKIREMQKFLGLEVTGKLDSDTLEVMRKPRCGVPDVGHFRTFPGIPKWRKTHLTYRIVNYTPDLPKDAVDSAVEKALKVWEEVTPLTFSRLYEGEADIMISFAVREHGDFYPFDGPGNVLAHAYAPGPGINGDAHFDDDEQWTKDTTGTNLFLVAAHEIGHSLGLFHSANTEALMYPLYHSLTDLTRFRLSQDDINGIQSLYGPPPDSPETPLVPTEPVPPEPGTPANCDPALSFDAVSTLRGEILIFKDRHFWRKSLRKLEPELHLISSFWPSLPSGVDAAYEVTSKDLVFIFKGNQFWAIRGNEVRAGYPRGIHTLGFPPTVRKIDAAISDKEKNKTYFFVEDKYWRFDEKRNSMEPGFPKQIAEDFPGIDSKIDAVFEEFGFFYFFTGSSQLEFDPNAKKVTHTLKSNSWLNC
Disintegrin and metalloproteinase domain-containing protein 17, sequence (P78536 whole entry, the tested form may be a part): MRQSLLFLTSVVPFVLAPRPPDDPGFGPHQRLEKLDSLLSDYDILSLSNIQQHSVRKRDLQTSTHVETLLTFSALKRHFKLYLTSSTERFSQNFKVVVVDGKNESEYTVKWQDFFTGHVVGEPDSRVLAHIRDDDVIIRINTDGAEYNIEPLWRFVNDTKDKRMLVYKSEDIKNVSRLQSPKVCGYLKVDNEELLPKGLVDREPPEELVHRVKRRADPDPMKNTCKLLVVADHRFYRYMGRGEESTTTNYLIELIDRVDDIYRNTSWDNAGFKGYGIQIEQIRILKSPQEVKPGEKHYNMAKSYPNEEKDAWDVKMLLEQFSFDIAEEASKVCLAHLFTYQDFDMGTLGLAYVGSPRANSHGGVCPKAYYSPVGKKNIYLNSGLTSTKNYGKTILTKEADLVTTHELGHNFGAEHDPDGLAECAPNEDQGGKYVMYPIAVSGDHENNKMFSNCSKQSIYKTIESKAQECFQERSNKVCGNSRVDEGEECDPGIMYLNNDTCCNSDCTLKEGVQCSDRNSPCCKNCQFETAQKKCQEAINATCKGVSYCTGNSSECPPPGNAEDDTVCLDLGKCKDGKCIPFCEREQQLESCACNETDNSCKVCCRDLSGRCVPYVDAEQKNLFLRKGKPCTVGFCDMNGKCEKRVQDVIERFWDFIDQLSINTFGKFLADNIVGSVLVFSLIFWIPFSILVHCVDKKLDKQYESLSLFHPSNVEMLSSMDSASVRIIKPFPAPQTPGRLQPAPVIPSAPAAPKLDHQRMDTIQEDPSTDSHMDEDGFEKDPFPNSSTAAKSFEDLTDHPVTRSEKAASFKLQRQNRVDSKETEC

Cp [2]: BLD
IC50 [3]: 0.03 nM
remaining at 1 h [5]: 96%
concentration at 56 days [6]: ≥ 2000 nM
IC50 [7]: 8.2 µM
IC50 ([9]; 264 h): 0.02 µM
concentration at 504 h [11]: 4090 nM
Cp [13]: BLD
IC50 [14]: > 20 µM
IC50 [15]: > 20 µM
Cp [16]: BLD
IC50 [17]: > 20 µM
Drug uptake [18]: BLD
remaining at 1 h [19]: 95%
concentration at 504 h [21]: 300 nM
IC50 [23]: 3.2 µM
IC50 [25]: > 20 µM
Cp [26]: BLD
IC50 [29]: > 20 µM
Cp [30]: BLD
IC50 [31]: > 20 µM
IC50 [32]: 0.655 µM
IC50 [33]: 2.4 µM
Structure (SMILES): Cc1c(C(=O)O)ccc2c1CC[C@@H]2NC(=O)c1cc(C(=O)NCc2ccc3c(c2)NC(=O)CO3)nc2ccnn12
inhibition (INH) [1]: 100%
inhibition (INH) [4]: 100%
Activity [8]: Non-toxic
inhibition [9]: Dose-dependent effect
Activity [10]: Non-toxic
Activity [12]: Non-toxic
Activity [20]: Non-toxic
inhibition (INH) [22]: 100%
Activity [24]: Non-toxic
Activity [27]: Non-toxic
inhibition (INH) [28]: 100%
